Screening results from PubChem BioAssay.
Most compounds without a hit are left out; they make up all but 2.5% or so of the library.
ABHD4 inh: inhibitors of mouse ABHD4 | Q8VD66 | purified mABHD4, FP-Rh probe fluorescence polarization | inhibition, % at 8.92 µM | 370,000 tested, 0.54% active | AID 720543;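 active = inhibition exceeding the mean over every tested compound plus 3 SD, cut at about 30% in these data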;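 also: 0% = plate median of compound wells and 100% = S159A mutant with DMSO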
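Assay system: wild-type mouse ABHD4 protein; compound: single nominal dose of 8.92 µM, 0.89% DMSO final; schedule: 45 min + 60 min at 25 °C; measured by: FP readout, ex 525 nm / em 598 nm; evaluation: % inhibition of FP-Rh probe binding versus controls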
HTRA1 inh: blocks human HTRA1 serine peptidase; recombinant HTRA1, FP-rhodamine activity-based probe, fluorescence polarization; inhibition, % at 5.96 µM; 340,000 tested, 0.5% active; Q92743; in the data active = inhibition above about 36%;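 also: 0% = enzyme with DMSO and 100% = wells lacking enzyme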
Target sequence (Q92743 whole entry, looked up): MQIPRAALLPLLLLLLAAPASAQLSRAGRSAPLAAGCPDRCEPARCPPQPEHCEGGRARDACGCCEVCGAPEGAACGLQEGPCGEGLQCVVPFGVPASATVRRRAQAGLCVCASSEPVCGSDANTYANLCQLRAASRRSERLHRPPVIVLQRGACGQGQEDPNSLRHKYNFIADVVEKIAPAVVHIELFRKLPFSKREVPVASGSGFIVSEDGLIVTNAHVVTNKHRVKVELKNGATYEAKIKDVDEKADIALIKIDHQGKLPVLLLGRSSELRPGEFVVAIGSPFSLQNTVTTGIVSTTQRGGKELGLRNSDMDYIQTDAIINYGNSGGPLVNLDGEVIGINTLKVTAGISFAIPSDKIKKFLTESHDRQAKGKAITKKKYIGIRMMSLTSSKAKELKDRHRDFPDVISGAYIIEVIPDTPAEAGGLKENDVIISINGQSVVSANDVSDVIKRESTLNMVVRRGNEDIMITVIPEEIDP
rCAG RNA binder: molecules binding r(CAG) RNA repeats; r(CAG) RNA repeat, TO-PRO-1 dye displacement fluorescence; inhibition, % at 3 µM; 370,000 tested, 1.3% active; AID 651821;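 active = inhibition above the plate cutoff, the mean of all test compounds on that plate plus 3 SD, cut at about 35% in these data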;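 also: 0% = DMSO alone and 100% = 100 µM mitoxantrone as full dye displacement; higher means more dye released from RNA so lower well fluorescence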
SIAE inh: inhibitors of human sialic acid acetylesterase SIAE. Q9HAT2. SIAE FP-Rh probe binding, fluorescence polarization. inhibition, % at 9.66 µM. 370,000 tested, 0.69% active. AID 1053197;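 active = inhibition above a cutoff: mean of compounds within the control limits plus 3 SD of those, cut at about 17% in these data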;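 also: 0% = plate median of compound wells and 100% = probe without SIAE protein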
TCR CD3 inh: human TCR-CD3 binding inhibition | TAMRA-labeled TCR probe fluorescence, biochemical | 360,000 tested, 0.37% active | inhibition, % at 9.4 µM | AID 651800;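 also: recombinant mutant TCR 2C K166C tagged with TAMRA read by polarization; 0% = receptor in buffer alone and 100% = receptor with positive control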
BSA probe FL: BSA probe counter-screen for TCR-CD3 inhibitors. shares compounds with TCR CD3 inh. TAMRA-labeled BSA probe fluorescence counterscreen. inhibition, % at 9.4 µM. 1,200 tested, 10% active; in the data active = inhibition above about 23%;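 also: 0% = buffer low control and 100% = reference high control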
TCR-CD3 conf: TCR-CD3 interaction inhibition, confirmation; inhibition, % at 9.4 µM; 1,200 tested, 48% active; shares compounds with TCR CD3 inh; TAMRA-labeled TCR probe fluorescence binding assay
Starred values were filed as active, the others as inactive. Rule as the data show it, unless noted: active = inhibition above about 19%; inactive = the rest.

How did COC(=O)c1ccc(N=NNc2ccccc2)cc1 do in these assays?
ABHD4 inh: 14.9; HTRA1 inh: 0.9; rCAG RNA binder: 2.1; SIAE inh: -1.2; TCR CD3 inh: -4.1

What do the screens show for `COC(=O)Nc1ccc(S(=O)(=O)NNC(=O)c2c(O)c3ccccc3n(C)c2=O)cc1`?
ABHD4 inh: 3.3; HTRA1 inh: 1.7; rCAG RNA binder: 3.3; SIAE inh: -31.6; TCR CD3 inh: 55.8*; BSA probe FL: -2.9; TCR-CD3 conf: 24.7*

What do the screens show for `O=C(N/N=C\c1cccc([N+](=O)[O-])c1O)C1COc2ccccc2O1` (stereo unspecified)?
ABHD4 inh: 14.7; HTRA1 inh: 2.6; rCAG RNA binder: 14.2; SIAE inh: 9.4; TCR CD3 inh: 15.1

How did COc1ccc(Cn2cc([N+](=O)[O-])nc2C)cc1[N+](=O)[O-] do in these assays?
ABHD4 inh: -0.3; HTRA1 inh: -4.7; rCAG RNA binder: -2.8; SIAE inh: -5.6; TCR CD3 inh: 0.5

Results for O=C(CSc1ccccc1)NNC(=O)c1ccccc1O ?
ABHD4 inh: 9.2; HTRA1 inh: 35.5; rCAG RNA binder: 2.2; SIAE inh: 9.3; TCR CD3 inh: 19.2*; BSA probe FL: -10.2; TCR-CD3 conf: 25.9*

How did Cc1cc2c(nc1C)CCCN2Cc1ccccn1 do in these assays?
ABHD4 inh: 17.9; rCAG RNA binder: 4.2; SIAE inh: 11.6; TCR CD3 inh: 39.5*; BSA probe FL: 38.7*; TCR-CD3 conf: 34.3*

Results for O=C(CCl)NNC(=O)c1c(O)c2ccccc2[nH]c1=O ?
ABHD4 inh: -4.2; HTRA1 inh: 20.6; rCAG RNA binder: -0.6; SIAE inh: 0.0; TCR CD3 inh: 66.1*; BSA probe FL: -6.7; TCR-CD3 conf: 49.7*

How did O=C(NNC(=O)c1cc(Cl)ccc1O)c1cccc(S(=O)(=O)N2CCOCC2)c1 do in these assays?
ABHD4 inh: 16.9; HTRA1 inh: 21.1; rCAG RNA binder: 17.7; SIAE inh: 13.3; TCR CD3 inh: 43.2*; BSA probe FL: -11.0; TCR-CD3 conf: 31.3*

How did Cc1ccc(OCC(=O)c2c(N)n(C)c(=O)n(C)c2=O)c([N+](=O)[O-])n1 do in these assays?
ABHD4 inh: 13.1; HTRA1 inh: 5.7; rCAG RNA binder: 13.3; SIAE inh: 8.6; TCR CD3 inh: 35.6*; BSA probe FL: 0.8; TCR-CD3 conf: 26.1*

What do the screens show for `COc1ccc(/C=C(/NC(=O)c2ccc(C)cc2)C(=O)NCC2CCCO2)cc1` (stereo unspecified)?
ABHD4 inh: 2.5; HTRA1 inh: 1.1; rCAG RNA binder: -4.9; SIAE inh: 4.6; TCR CD3 inh: 3.3

How did CC(=O)Nc1nc(-c2ccc3c(c2)CC(C)N3C(=O)C2CC2)c(C)s1 (stereo unspecified) do in these assays?
ABHD4 inh: -2.7; HTRA1 inh: -6.9; rCAG RNA binder: 7.5; SIAE inh: 4.0; TCR CD3 inh: 4.2

What do the screens show for `Cc1cccc(NC(=O)NNC(=O)c2ccc3ccccc3c2O)c1`?
ABHD4 inh: 13.2; HTRA1 inh: 14.6; rCAG RNA binder: 9.5; SIAE inh: 16.8; TCR CD3 inh: 32.7*; BSA probe FL: -7.6; TCR-CD3 conf: 29.5*

Results for O=C(O)CC1(CC(=O)Nc2ccccc2C(=O)c2ccccc2)CCCC1 ?
ABHD4 inh: -7.2; HTRA1 inh: -0.8; rCAG RNA binder: 7.0; SIAE inh: -4.0; TCR CD3 inh: -5.0

What do the screens show for `O=C(NCC(F)(F)F)c1cc2c(c(-c3cccc(-c4ccccc4F)c3)n1)[C@@H](CCO)N(C(=O)CC1CC1)C2`?
ABHD4 inh: -16.3; rCAG RNA binder: 5.4; SIAE inh: -8.3; TCR CD3 inh: 1.9

What do the screens show for `CCOc1ccc(S(=O)(=O)NCCC(=O)NCCCSc2ccccc2)cc1`?
ABHD4 inh: -2.2; HTRA1 inh: -11.8; rCAG RNA binder: -7.7; SIAE inh: 0.6; TCR CD3 inh: 43.2*; BSA probe FL: -0.7; TCR-CD3 conf: 1.7

What do the screens show for `COC(=O)c1cc(O)c(O)c(O)c1`?
ABHD4 inh: 12.2; HTRA1 inh: 12.7; rCAG RNA binder: 1.9; SIAE inh: 7.8; TCR CD3 inh: 22.1*; BSA probe FL: -1.0; TCR-CD3 conf: 20.0*

Results for N=c1n(CCN2CCOCC2)c2ccccc2n1CC(=O)c1cccc([N+](=O)[O-])c1 ?
ABHD4 inh: 4.4; HTRA1 inh: 1.6; rCAG RNA binder: 2.8; SIAE inh: 2.3; TCR CD3 inh: 3.5

How did COC(=O)C1=C(C)N(Cc2ccc(C(F)(F)F)cc2)C(=NCC2CC2)NC1c1cccc(Cl)c1 (stereo unspecified) do in these assays?
ABHD4 inh: 29.3; rCAG RNA binder: 8.2; SIAE inh: 3.8; TCR CD3 inh: -4.6

How did Cc1oc(-c2cccc(Cl)c2)nc1CS(=O)(=O)CC(=O)NCCN1CCCC1 do in these assays?
ABHD4 inh: 4.7; HTRA1 inh: -7.0; rCAG RNA binder: 8.1; SIAE inh: -4.3; TCR CD3 inh: 21.2*; BSA probe FL: 5.3; TCR-CD3 conf: 7.7

Results for O=C(NNC(=O)C1CCN(S(=O)(=O)c2ccccc2C(F)(F)F)CC1)c1ccccc1O ?
ABHD4 inh: 5.9; HTRA1 inh: 10.7; rCAG RNA binder: 10.5; SIAE inh: 9.4; TCR CD3 inh: 31.4*; BSA probe FL: -7.3; TCR-CD3 conf: 23.2*

Results for CSCCC(NC(=O)c1ccccc1Cl)C(=O)NNC(=O)c1ccccc1O (stereo unspecified) ?
ABHD4 inh: 5.7; HTRA1 inh: 16.7; rCAG RNA binder: 4.2; SIAE inh: 5.4; TCR CD3 inh: 29.3*; BSA probe FL: -3.5; TCR-CD3 conf: 18.2

Results for O=C(NNC(=O)c1c(O)c2ccccc2[nH]c1=O)c1ccccc1Br ?
ABHD4 inh: 3.0; HTRA1 inh: 4.9; rCAG RNA binder: -0.8; SIAE inh: -3.0; TCR CD3 inh: 26.6*; BSA probe FL: -10.8; TCR-CD3 conf: 14.1

How did N#Cc1c(-c2ccccc2)c(-c2ccccc2)nn(CC(=O)NNC(=O)Nc2ccc(Cl)c(Cl)c2)c1=O do in these assays?
ABHD4 inh: -137.2; HTRA1 inh: -92.0; rCAG RNA binder: 23.0; SIAE inh: -181.3; TCR CD3 inh: 29.9*; BSA probe FL: 20.0; TCR-CD3 conf: 45.0*

Results for Cc1ccc(S(=O)(=O)N/N=C/c2ccccc2O)cc1 ?
ABHD4 inh: 1.9; HTRA1 inh: -0.1; rCAG RNA binder: 2.3; SIAE inh: 4.3; TCR CD3 inh: -3.8

How did CCOc1ccc(CCNC(=O)c2cnccn2)cc1OCC do in these assays?
ABHD4 inh: 4.3; HTRA1 inh: 3.3; rCAG RNA binder: -4.2; SIAE inh: 1.1; TCR CD3 inh: 1.0
